In ChEMBL document CHEMBL3259728, “Design, synthesis and biological evaluation of some novel substituted quinazolines as antitumor agents” (2014):

Experiments:
Format in all cases: functional
U-251 = assay: Growth inhibition of human U251 cells assessed as cell growth at 10^-4 M after 48 hrs by SRB assay; settings: U-251, 48 h, read-out: Activity
[1] = Growth inhibition of human HCT15 cells assessed as cell growth at 10^-4 M after 48 hrs by SRB assay; settings: HCT-15, 48 h, read-out: Activity
COLO 205 = assay: Growth inhibition of human COLO205 cells assessed as cell growth at 10^-4 M after 48 hrs by SRB assay; settings: COLO 205, 48 h, read-out: Activity
Summary of the method: (§1)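 Five-dose NCI panel protocol. Each dose (10^-4 to 10^-8 M, 10-fold steps) was given as 48 h continuous exposure, and protein was measured by SRB staining. Percentage growth at each level is [(Ti−Tz)/(C−Tz)]×100, where Tz is time-zero absorbance and C is untreated control.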

[2] = Growth inhibition of human SF539 cells assessed as cell growth at 10^-8 M after 48 hrs by SRB assay; settings: SF-539, 48 h, read-out: Activity
[3] = Growth inhibition of human HCT15 cells assessed as cell growth at 10^-8 M after 48 hrs by SRB assay; settings: HCT-15, 48 h, read-out: Activity
786-0 = assay: Growth inhibition of human 786-0 cells assessed as cell growth at 10^-5 M after 48 hrs by SRB assay; settings: 786-0, 48 h, read-out: Activity; summary of the method: as §1
[4] = Growth inhibition of human OVCAR4 cells assessed as cell growth at 10^-5 M after 48 hrs by SRB assay; settings: OVCAR-4, 48 h, read-out: Activity
[5] = Growth inhibition of human UACC257 cells assessed as cell growth at 10^-5 M after 48 hrs by SRB assay; settings: UACC-257, 48 h, read-out: Activity
T47D = assay: Growth inhibition of human T47D cells assessed as cell growth at 10^-6 M after 48 hrs by SRB assay; settings: read-out: Activity
IGROV-1 [6] = assay: Growth inhibition of human IGROV1 cells assessed as cell growth at 10^-6 M after 48 hrs by SRB assay; settings: IGROV-1, 48 h, read-out: Activity
[7] = Growth inhibition of human UACC62 cells assessed as cell growth at 10^-6 M after 48 hrs by SRB assay; settings: UACC-62, 48 h, read-out: Activity
Malme-3M = assay: Growth inhibition of human MALME-3M cells assessed as cell growth at 10^-6 M after 48 hrs by SRB assay; settings: read-out: Activity
MDA-MB-435 [8] = assay: Growth inhibition of human MDA-MB-435 cells assessed as cell growth at 10^-5 M after 48 hrs by SRB assay; settings: MDA-MB-435, 48 h, read-out: Activity
NCI-H226 [9] = assay: Growth inhibition of human NCI-H226 cells assessed as cell growth at 10^-6 M after 48 hrs by SRB assay; settings: NCI-H226, 48 h, read-out: Activity
NCI-H226 [10] = assay: Growth inhibition of human NCI-H226 cells assessed as cell growth at 10^-7 M after 48 hrs by SRB assay; settings: NCI-H226, 48 h, read-out: Activity
[11] = Growth inhibition of human BT549 cells assessed as cell growth at 10^-8 M after 48 hrs by SRB assay; settings: BT-549, 48 h, read-out: Activity; summary of the method: as §1
[12] = Growth inhibition of human OVCAR5 cells assessed as cell growth at 10^-8 M after 48 hrs by SRB assay; settings: OVCAR-5, 48 h, read-out: Activity
[13] = Cytotoxicity against human UACC257 cells after 48 hrs by SRB assay; settings: UACC-257, 48 h
Summary of the method: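 NCI 60-cell-line panel, 48 h continuous exposure to five 10-fold dilutions from 10^-4 to 10^-8 M. SRB protein staining was read spectrophotometrically, with time-zero, untreated-control and treated absorbances. GI50, TGI and LC50 were derived from the percentage-growth formulas. Values outside the tested range are expressed as more or less than the maximum or minimum concentration.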

M14 = assay: Cytotoxicity against human M14 cells after 48 hrs by SRB assay; settings: M14, 48 h
Summary of the method: (§2)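 NCI 60-cell-line panel of human tumour lines from nine cancer types. Continuous 48 h exposure at five 10-fold dilutions from 10^-4 to 10^-8 M, with 5-FU as positive control. SRB protein stain read spectrophotometrically at time zero, untreated control and each concentration. GI50, TGI and LC50 were derived from the [(Ti−Tz)/(C−Tz)]×100 growth relations, and out-of-range values are given as > or < the tested limits.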

CAKI-1 = assay: Cytotoxicity against human CAKI-1 cells after 48 hrs by SRB assay; settings: CAKI-1, 48 h; summary of the method: as §2
MCF7 = assay: Cytotoxicity against human MCF7 cells after 48 hrs by SRB assay; settings: MCF7, 48 h; summary of the method: as §2
[14] = Growth inhibition of human HOP92 cells assessed as cell growth at 10^-6 M after 48 hrs by SRB assay; settings: HOP-92, 48 h, read-out: Activity
[15] = Growth inhibition of human Hs578T cells assessed as cell growth at 10^-7 M after 48 hrs by SRB assay; settings: Hs-578T, read-out: Activity
[16] = Growth inhibition of human UACC257 cells assessed as cell growth at 10^-7 M after 48 hrs by SRB assay; settings: UACC-257, 48 h, read-out: Activity
SK-MEL-28 = assay: Growth inhibition of human SK-MEL-28 cells assessed as cell growth at 10^-7 M after 48 hrs by SRB assay; settings: SK-MEL-28, 48 h, read-out: Activity
MDA-MB-435 [17] = assay: Growth inhibition of human MDA-MB-435 cells assessed as cell growth at 10^-7 M after 48 hrs by SRB assay; settings: MDA-MB-435, 48 h, read-out: Activity
NCI-H23 = assay: Cytotoxicity against human NCI-H23 cells after 48 hrs by SRB assay; settings: NCI-H23, 48 h; summary of the method: as §2
IGROV-1 [18] = assay: Growth inhibition of human IGROV1 cells assessed as cell growth at 10^-4 M after 48 hrs by SRB assay; settings: IGROV-1, 48 h, read-out: Activity
SK-MEL-5 = assay: Growth inhibition of human SK-MEL-5 cells assessed as cell growth at 10^-4 M after 48 hrs by SRB assay; settings: SK-MEL-5, 48 h, read-out: Activity
[19] = read-out: LC50 (the source's name)
[20] = read-out: pLC50 (the source's name) (converted)

SMILES: Cc1ccc(-c2nc3ccc(Cl)cc3c(=O)n2/N=C/c2ccccc2)cc1
- growth at 100 µM (U-251): 7%
- growth at 100 µM [1]: 69%
- growth at 100 µM (COLO 205): 38%
- growth at 0.01 µM [2]: 90%
- growth at 0.01 µM [3]: 92%
- growth at 10 µM (786-0): 18%
- growth at 10 µM [4]: 23%
- growth at 10 µM [5]: 73%
- growth at 1 µM (T47D): 100%
- growth at 1 µM (IGROV-1 [6]): 71%
- growth at 1 µM [7]: 80%
- growth at 1 µM (Malme-3M): 74%
- growth at 10 µM (MDA-MB-435 [8]): 59%
- growth at 1 µM (NCI-H226 [9]): 79%
- growth at 0.1 µM (NCI-H226 [10]): 82%
- growth at 0.01 µM [11]: 100%
- growth at 0.01 µM [12]: 96%
- GI50 ([13]; read-out: GI50): > 100 µM
- CC50 [13, 19]: > 100 µM
- TGI ([13]; read-out: TGI): > 100 µM
- GI50 ([13]; read-out: pGI50 (converted)): > 100 µM
- CC50 [13, 20]: > 100 µM
- TGI ([13]; read-out: pTGI): > 100 µM
- GI50 (M14; read-out: GI50): 56.2 µM
- CC50 (M14; [19]): > 100 µM
- TGI (M14; read-out: TGI): > 100 µM
- GI50 (M14; read-out: pGI50 (converted)): 56.2 µM
- CC50 (M14; [20]): > 100 µM
- TGI (M14; read-out: pTGI): > 100 µM
- GI50 (CAKI-1; read-out: GI50): 4.82 µM
- CC50 (CAKI-1; [19]): > 100 µM
- TGI (CAKI-1; read-out: TGI): > 100 µM
- GI50 (CAKI-1; read-out: pGI50 (converted)): 4.79 µM
- CC50 (CAKI-1; [20]): > 100 µM
- TGI (CAKI-1; read-out: pTGI): > 100 µM
- GI50 (MCF7; read-out: GI50): 26.9 µM
- CC50 (MCF7; [19]): > 100 µM
- TGI (MCF7; read-out: TGI): > 100 µM
- GI50 (MCF7; read-out: pGI50 (converted)): 26.9 µM
- CC50 (MCF7; [20]): > 100 µM
- TGI (MCF7; read-out: pTGI): > 100 µM
- growth at 1 µM [14]: 85%
- growth at 0.1 µM [15]: 90%
- growth at 0.1 µM [16]: 99%
- growth at 0.1 µM (SK-MEL-28): 97%
- growth at 0.1 µM (MDA-MB-435 [17]): 86%
- GI50 (NCI-H23; read-out: GI50): 100 µM
- CC50 (NCI-H23; [19]): > 100 µM
- TGI (NCI-H23; read-out: TGI): > 100 µM
- GI50 (NCI-H23; read-out: pGI50 (converted)): > 100 µM
- CC50 (NCI-H23; [20]): > 100 µM
- TGI (NCI-H23; read-out: pTGI): > 100 µM
- growth at 100 µM (IGROV-1 [18]): 25%
- growth at 100 µM (SK-MEL-5): 34%
